Measurements as given in ChEMBL document CHEMBL3774373, “Activity and Predicted Nephrotoxicity of Synthetic Antibiotics Based on Polymyxin B” (J Med Chem, 2016).
Values after ≈ are worked out from the molar mass of the structure shown. Numbered stars: 1 amine (or outer) side, 2 acyl side, 3 side chain; on linkers, the order of the positions; unused ones are H or OH. Bridge positions count the residues as written; N and C are the ends. Square brackets hold non-standard residues; d marks the D form. Peptide text beside a SMILES is read from it. * marks the point of attachment. X1 = c1ccc(-c2ccc(N*)cc2)cc1; NH(2-ClPh) = Clc1ccccc1N*; Octanoyl = CCCCCCCC(=O)*; Dab = NCC[C@H](N)C(=O)O; CO = O=C([*:1])[*:2]

What was measured:
Klebsiella pneumoniae [1] = experiment: Antibacterial activity against clinical isolate carbapenem and polymyxin resistant Klebsiella pneumoniae Koprana 100650661:1 after 18 hrs by 2 fold serial dilution method; assay type: functional; conditions: Koprana 100650661:1, 18 h
Procedure, shortened: (§1)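 Polymyxin-resistant clinical isolates were grown overnight at 37 °C in NB or MHB with shaking, diluted 50-fold in MHB and grown 1.5–3 h to mid-log phase. The inoculum was 5×10^5 CFU/mL. Compounds were 2-fold broth serial dilutions, final 32 to 0.015 μg/mL; the polymyxin controls ran 128–0.06 μg/mL. The MIC was the lowest concentration with no visible growth after 18 h at 37 °C.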

Staphylococcus aureus [2] = experiment: microbe, parasite or virus in culture; conditions: ATCC 25923, 18 h
Acinetobacter baumannii [3] = experiment: Antibacterial activity against Acinetobacter baumannii after 16 to 20 hrs by 2 fold broth microdilution method; assay type: functional
Acinetobacter baumannii [4] = experiment: Antibacterial activity against Acinetobacter baumannii ATCC 19606 after 18 hrs by 2 fold serial dilution method; assay type: functional; conditions: ATCC 19606, 18 h
Procedure, shortened: (§2)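 Overnight cultures in nutrient or Mueller Hinton broth at 37 °C with shaking, diluted 50-fold into fresh MHB and grown 1.5–3 h to mid-log. Inoculum 5×10^5 CFU/mL in 2-fold serial dilutions, final range 32 to 0.015 μg/mL. MIC read visually after 18 h at 37 °C as the lowest concentration with no visible growth.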

Klebsiella pneumoniae [5] = experiment: Antibacterial activity against Klebsiella pneumoniae ATCC 13883 after 18 hrs by 2 fold serial dilution method; assay type: functional; conditions: ATCC 13883, 18 h; procedure, shortened: as §2
Acinetobacter baumannii [6] = experiment: Antibacterial activity against clinical isolate carbapenem and polymyxin resistant Acinetobacter baumannii Ptyela 100734512:2 after 18 hrs by 2 fold serial dilution method; assay type: functional; conditions: Ptyela 100734512:2, 18 h; procedure, shortened: as §1
[7] = (§3) Cytotoxicity against human HepG2 cells after 24 hrs by resazurin assay; assay type: cell-based; conditions: HepG2 cells
Klebsiella pneumoniae [8] = experiment: Antibacterial activity against Klebsiella pneumoniae after 16 to 20 hrs by 2 fold broth microdilution method; assay type: functional
Pseudomonas aeruginosa [9] = experiment: Antibacterial activity against clinical isolate polymyxin resistant Pseudomonas aeruginosa FADDI-PA070 after 18 hrs by 2 fold serial dilution method; assay type: functional; conditions: FADDI-PA070, 18 h; procedure, shortened: as §1
Klebsiella pneumoniae [10] = experiment: Antibacterial activity against clinical isolate carbapenem and polymyxin resistant Klebsiella pneumoniae 138-16357-20362 after 18 hrs by 2 fold serial dilution method; assay type: functional; conditions: 138-16357-20362, 18 h; procedure, shortened: as §1
Pseudomonas aeruginosa [11] = experiment: Antibacterial activity against clinical isolate polymyxin resistant Pseudomonas aeruginosa PA9704 after 18 hrs by 2 fold serial dilution method; assay type: functional; conditions: PA9704, 18 h; procedure, shortened: as §1
Pseudomonas aeruginosa [12] = experiment: Antibacterial activity against Pseudomonas aeruginosa after 16 to 20 hrs by 2 fold broth microdilution method; assay type: functional
Escherichia coli [13] = experiment: Antibacterial activity against Escherichia coli ATCC 25922 after 18 hrs by 2 fold serial dilution method; assay type: functional; conditions: ATCC 25922, 18 h; procedure, shortened: as §2
Escherichia coli [14] = experiment: Antibacterial activity against Escherichia coli after 16 to 20 hrs by 2 fold broth microdilution method; assay type: functional
Pseudomonas aeruginosa [15] = experiment: Antibacterial activity against Pseudomonas aeruginosa ATCC 27853 after 18 hrs by 2 fold serial dilution method; assay type: functional; conditions: ATCC 27853, 18 h; procedure, shortened: as §2
Klebsiella pneumoniae [16] = experiment: Antibacterial activity against multidrug resistant Klebsiella pneumoniae ATCC 700603 after 18 hrs by 2 fold serial dilution method; assay type: functional; conditions: Klebsiella pneumoniae, 700603, 18 h
Procedure, shortened: (§4)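 Overnight cultures at 37 °C in nutrient or Mueller Hinton broth with shaking were diluted 50-fold in MHB and grown 1.5–3 h to mid-log phase. The inoculum was 5×10^5 CFU/mL in MHB. Compounds were 2-fold serially diluted, final 32 to 0.015 μg/mL. After 18 h at 37 °C, the MIC was read visually as the lowest concentration with no visible growth.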

Klebsiella pneumoniae [17] = experiment: Antibacterial activity against Klebsiella pneumoniae ATCC BAA-2146 expressing NDM-1 after 18 hrs by 2 fold serial dilution method; assay type: functional; conditions: ATCC BAA-2146, 18 h; procedure, shortened: as §4
HepG2 = experiment: as §3; assay type: cell-based; conditions: hepg2, 24 h
HEK293 = experiment: (§5) Cytotoxicity against HEK293 cells after 24 hrs by resazurin assay; assay type: cell-based; conditions: human, hek293, 24 h
[18] = Cytotoxicity against HK2 cells assessed as LDH release by Western blot analysis; assay type: cell-based, HK-2; conditions: human
[19] = Cytotoxicity against HK2 cells assessed as GGT release by Western blot analysis; assay type: cell-based, HK-2; conditions: human
Pseudomonas aeruginosa [20] = experiment: Antibacterial activity against Pseudomonas aeruginosa after 24 hrs by macrobroth dilution method; assay type: functional
Escherichia coli [21] = experiment: Antibacterial activity against Escherichia coli after 24 hrs by macrobroth dilution method; assay type: functional
Staphylococcus aureus [22] = experiment: Antibacterial activity against Staphylococcus aureus after 24 hrs by macrobroth dilution method; assay type: functional
Escherichia coli [23] = experiment: Antibacterial activity against Escherichia coli ATCC 26 after 18 hrs by 2 fold serial dilution method; assay type: functional; conditions: ATCC 26, 18 h; procedure, shortened: as §4
[24] = as §5; assay type: cell-based; conditions: human, HEK293 cells
[25] = primary human renal proximal tubule epithelial cells, read-out: CC50

Row | Compound | MIC (Klebsiella pneumoniae [1]) [µg/mL] | MIC (Staphylococcus aureus [2]) [µg/mL] | MIC (Acinetobacter baumannii [4]) [µg/mL] | MIC (Klebsiella pneumoniae [5]) [µg/mL] | MIC (Acinetobacter baumannii [6]) [µg/mL] | CC50 at 24 h [7] [µM] | MIC (Pseudomonas aeruginosa [9]) [µg/mL] | MIC (Klebsiella pneumoniae [10]) [µg/mL] | MIC (Pseudomonas aeruginosa [11]) [µg/mL] | MIC (Escherichia coli [13]) [µg/mL] | MIC (Pseudomonas aeruginosa [15]) [µg/mL] | MIC (Klebsiella pneumoniae [16]) [µg/mL] | MIC (Klebsiella pneumoniae [17]) [µg/mL] | further results
1 | CC(C)C[C@@H]1NC(=O)[C@@H](Cc2ccccc2)NC(=O)[C@H](CCN)NC(=O)[C@@H](NC(=O)[C@H](CCN)NC(=O)[C@@H](NC(=O)[C@H](CCN)NC(=O)Nc2ccccc2Cl)[C@@H](C)O)CCNC(=O)[C@H]([C@@H](C)O)NC(=O)[C@H](CCN)NC(=O)[C@H](CCN)NC1=O ({NH(2-ClPh)-CO}-[Dab]T[Dab][Dab][Dab][dF]L[Dab][Dab]T; lactam 4-C) | > 32 | > 32 | 1 (≈ 0.822 µM) | 2 (≈ 1.64 µM) | > 32 | > 300 | > 32 | > 32 | > 32 | 1 (≈ 0.822 µM) | 0.5 (≈ 0.411 µM) | 2 (≈ 1.64 µM) | 4 (≈ 3.29 µM) | MIC90 (Acinetobacter baumannii [3]): 4 µg/mL (≈ 3.29 µM); MIC90 (Klebsiella pneumoniae [8]): 4 µg/mL (≈ 3.29 µM); MIC90 (Pseudomonas aeruginosa [12]): 2 µg/mL (≈ 1.64 µM); MIC90 (Escherichia coli [14]): 2 µg/mL (≈ 1.64 µM)
2 | GENTAMICIN | – | – | – | – | – | – | – | – | – | – | – | – | – | CC50 (HepG2): > 300 µM; CC50 (HEK293): > 300 µM; CC50 ([18]; hk-2): 33 µg/mL; CC50 ([19]; hk-2): 33 µg/mL
3 | CCCCCCCC(=O)N[C@@H](CCN)C(=O)N[C@H](C(=O)N[C@@H](CCN)C(=O)N[C@H]1CCNC(=O)[C@H]([C@@H](C)O)NC(=O)[C@H](CCNC(=O)[C@@H](N)CCCNC(=N)N)NC(=O)[C@H](CCN)NC(=O)[C@H](CC(C)C)NC(=O)[C@@H](Cc2ccccc2)NC(=O)[C@H](CCN)NC1=O)[C@@H](C)O (Octanoyl-[Dab]T[Dab][Dab][Dab][dF]L[Dab][Dab](Arg)T; lactam 4-C) | > 32 | > 32 | 16 (≈ 11.9 µM) | 32 (≈ 23.8 µM) | > 32 | > 300 | > 32 | > 32 | > 32 | 32 (≈ 23.8 µM) | 32 (≈ 23.8 µM) | 8 (≈ 5.95 µM) | 8 (≈ 5.95 µM) | MIC (Pseudomonas aeruginosa [20]): 0.03 µg/mL (≈ 0.0223 µM); MIC (Escherichia coli [21]): 0.16 µg/mL (≈ 0.119 µM); MIC (Staphylococcus aureus [22]): 2 µg/mL (≈ 1.49 µM)
4 | CC(C)C[C@@H]1NC(=O)[C@@H](Cc2ccccc2)NC(=O)[C@H](CCN)NC(=O)[C@@H](NC(=O)[C@H](CCN)NC(=O)[C@@H](NC(=O)[C@H](CCN)NC(=O)Nc2ccc(-c3ccccc3)cc2)[C@@H](C)O)CCNC(=O)[C@H]([C@@H](C)O)NC(=O)[C@H](CCN)NC(=O)[C@H](CCN)NC1=O ({X1-CO}-[Dab]T[Dab][Dab][Dab][dF]L[Dab][Dab]T; lactam 4-C) | 16 (≈ 12.7 µM) | 32 (≈ 25.4 µM) | 1 (≈ 0.795 µM) | 2 (≈ 1.59 µM) | 16 (≈ 12.7 µM) | 316 | 16 (≈ 12.7 µM) | > 32 | 8 (≈ 6.36 µM) | 2 (≈ 1.59 µM) | 1 (≈ 0.795 µM) | 2 (≈ 1.59 µM) | 1 (≈ 0.795 µM) | MIC (Escherichia coli [23]): 2.5 µg/mL (≈ 1.99 µM); CC50 at 24 h [24]: > 300 µM; CC50 [18, 25]: > 128 µg/mL; CC50 [19, 25]: > 128 µg/mL
